Laboratory results from ChEMBL document CHEMBL4190286, “Modulating the Serotonin Receptor Spectrum of Pulicatin Natural Products” (J Nat Prod, 2017).
Active and inactive are the calls of the source. The rule behind the calls is not given here.

Tests used:
[1] = target: T1, 5-hydroxytryptamine receptor 1B (Homo sapiens, UniProt P28222); assay: Agonist activity at 5-HT1B receptor (unknown origin) at 2 uM by Tango assay; type: functional
[2] = target: T2, 5-hydroxytryptamine receptor 3A (Homo sapiens, UniProt P46098); assay: Displacement of [3H]-GR65630 from human 5-HT3 receptor expressed in HEKT cells after 90 mins by microbeta scintillation counting analysis; type: cell-based
T2 sequence (P46098 whole entry): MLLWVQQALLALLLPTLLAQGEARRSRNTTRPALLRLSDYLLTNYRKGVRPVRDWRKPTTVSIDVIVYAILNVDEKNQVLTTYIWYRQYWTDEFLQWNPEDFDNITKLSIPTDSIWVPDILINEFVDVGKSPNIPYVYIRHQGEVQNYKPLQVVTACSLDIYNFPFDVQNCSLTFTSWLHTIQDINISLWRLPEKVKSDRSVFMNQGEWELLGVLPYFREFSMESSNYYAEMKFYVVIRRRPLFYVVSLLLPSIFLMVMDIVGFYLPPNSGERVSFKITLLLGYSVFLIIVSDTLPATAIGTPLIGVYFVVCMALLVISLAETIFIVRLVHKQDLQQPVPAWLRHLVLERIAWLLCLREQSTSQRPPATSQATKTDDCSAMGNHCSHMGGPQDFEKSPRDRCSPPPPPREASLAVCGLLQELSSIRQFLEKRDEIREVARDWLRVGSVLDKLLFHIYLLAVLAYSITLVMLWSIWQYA

[3] = target: T3, 5-hydroxytryptamine receptor 1D (Homo sapiens, UniProt P28221); assay: Antagonist activity at 5-HT1D receptor (unknown origin) by Tango assay; type: functional
T3 sequence (P28221 whole entry): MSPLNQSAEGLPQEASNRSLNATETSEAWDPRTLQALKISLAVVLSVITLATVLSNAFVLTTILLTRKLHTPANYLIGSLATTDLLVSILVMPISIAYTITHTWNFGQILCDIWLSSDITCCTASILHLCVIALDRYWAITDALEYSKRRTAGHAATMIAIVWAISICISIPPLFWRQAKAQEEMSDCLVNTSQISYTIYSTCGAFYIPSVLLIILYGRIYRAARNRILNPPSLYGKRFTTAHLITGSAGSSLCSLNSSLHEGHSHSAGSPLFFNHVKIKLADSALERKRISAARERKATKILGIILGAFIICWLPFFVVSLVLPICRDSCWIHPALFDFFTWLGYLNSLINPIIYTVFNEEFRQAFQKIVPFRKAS

[4] = target: T3, 5-hydroxytryptamine receptor 1D; assay: Displacement of [3H]5-CT from human 5-HT1D receptor expressed in HEKT cells after 90 mins by microbeta scintillation counting analysis; type: cell-based
[5] = target: T4, 5-hydroxytryptamine receptor 1E (Homo sapiens, UniProt P28566); assay: Displacement of [3H]5-HT from human 5-HT1E receptor expressed in HEK cells after 90 mins by microbeta scintillation counting analysis; type: cell-based
T4 sequence (P28566 whole entry): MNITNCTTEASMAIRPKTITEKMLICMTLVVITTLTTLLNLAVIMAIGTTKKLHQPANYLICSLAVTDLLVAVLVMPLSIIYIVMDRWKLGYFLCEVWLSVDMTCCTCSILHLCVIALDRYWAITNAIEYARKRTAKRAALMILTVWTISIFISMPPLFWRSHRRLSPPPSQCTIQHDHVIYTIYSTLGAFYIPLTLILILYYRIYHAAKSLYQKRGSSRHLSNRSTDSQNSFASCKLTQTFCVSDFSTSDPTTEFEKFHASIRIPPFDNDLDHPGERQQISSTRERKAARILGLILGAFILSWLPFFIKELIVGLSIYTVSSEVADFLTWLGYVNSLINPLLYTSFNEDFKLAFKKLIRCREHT

[6] = target: T5, 5-hydroxytryptamine receptor 2B (Homo sapiens, UniProt P41595); assay: Displacement of [3H]-LSD from human 5-HT2B receptor expressed in HEK cells after 90 mins by microbeta scintillation counting analysis; type: cell-based
T5 sequence (P41595 whole entry): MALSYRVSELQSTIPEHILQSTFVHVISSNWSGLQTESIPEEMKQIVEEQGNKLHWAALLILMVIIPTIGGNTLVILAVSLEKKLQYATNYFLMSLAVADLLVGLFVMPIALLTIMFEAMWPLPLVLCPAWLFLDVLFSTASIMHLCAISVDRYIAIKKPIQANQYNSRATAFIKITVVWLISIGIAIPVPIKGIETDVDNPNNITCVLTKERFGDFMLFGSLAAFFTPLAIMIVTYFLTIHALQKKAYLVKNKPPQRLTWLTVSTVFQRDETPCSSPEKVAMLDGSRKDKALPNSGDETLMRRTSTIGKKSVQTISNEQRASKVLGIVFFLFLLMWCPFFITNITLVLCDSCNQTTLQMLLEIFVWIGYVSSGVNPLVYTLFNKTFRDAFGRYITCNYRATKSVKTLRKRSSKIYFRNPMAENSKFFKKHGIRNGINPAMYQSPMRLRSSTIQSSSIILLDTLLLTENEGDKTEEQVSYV

[7] = target: T6, 5-hydroxytryptamine receptor 7 (Homo sapiens, UniProt P34969); assay: Displacement of [3H]-LSD from human 5-HT7A receptor expressed in HEK cells after 90 mins by microbeta scintillation counting analysis; type: cell-based
T6 sequence (P34969 whole entry): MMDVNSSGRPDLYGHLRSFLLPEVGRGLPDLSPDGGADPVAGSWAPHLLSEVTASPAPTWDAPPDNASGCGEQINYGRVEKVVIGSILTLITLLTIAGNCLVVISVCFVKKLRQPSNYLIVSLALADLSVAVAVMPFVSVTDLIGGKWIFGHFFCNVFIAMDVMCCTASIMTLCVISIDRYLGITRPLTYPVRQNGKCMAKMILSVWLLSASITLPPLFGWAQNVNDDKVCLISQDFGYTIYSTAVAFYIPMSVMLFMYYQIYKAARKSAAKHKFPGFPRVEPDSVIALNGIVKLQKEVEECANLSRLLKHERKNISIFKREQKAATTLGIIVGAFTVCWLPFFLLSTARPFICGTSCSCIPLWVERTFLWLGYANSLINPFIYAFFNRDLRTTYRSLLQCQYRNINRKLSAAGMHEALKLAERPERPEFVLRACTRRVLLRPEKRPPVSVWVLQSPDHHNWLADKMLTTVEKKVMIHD

[8] = target: T7, 5-hydroxytryptamine receptor 5A (Homo sapiens, UniProt P47898); assay: Displacement of [3H]-LSD from human 5-HT5A receptor expressed in Flp-In CHO cells after 90 mins by microbeta scintillation counting analysis; type: cell-based
T7 sequence (P47898 whole entry): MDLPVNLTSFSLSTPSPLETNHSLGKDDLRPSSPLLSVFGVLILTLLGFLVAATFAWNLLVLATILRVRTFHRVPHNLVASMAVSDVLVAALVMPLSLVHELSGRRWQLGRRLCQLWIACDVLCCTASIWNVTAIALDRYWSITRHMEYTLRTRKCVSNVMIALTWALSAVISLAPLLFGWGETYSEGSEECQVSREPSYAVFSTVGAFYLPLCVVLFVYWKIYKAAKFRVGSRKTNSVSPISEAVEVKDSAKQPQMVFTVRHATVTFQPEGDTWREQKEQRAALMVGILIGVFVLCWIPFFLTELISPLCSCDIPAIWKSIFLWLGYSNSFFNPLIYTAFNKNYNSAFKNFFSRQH

[9] = target: 5-hydroxytryptamine receptor 4 (Homo sapiens, UniProt Q13639); assay: Antagonist activity at 5-HT4 receptor (unknown origin) by Tango assay; type: functional
Sequence of 5-hydroxytryptamine receptor 4 (Q13639 whole entry): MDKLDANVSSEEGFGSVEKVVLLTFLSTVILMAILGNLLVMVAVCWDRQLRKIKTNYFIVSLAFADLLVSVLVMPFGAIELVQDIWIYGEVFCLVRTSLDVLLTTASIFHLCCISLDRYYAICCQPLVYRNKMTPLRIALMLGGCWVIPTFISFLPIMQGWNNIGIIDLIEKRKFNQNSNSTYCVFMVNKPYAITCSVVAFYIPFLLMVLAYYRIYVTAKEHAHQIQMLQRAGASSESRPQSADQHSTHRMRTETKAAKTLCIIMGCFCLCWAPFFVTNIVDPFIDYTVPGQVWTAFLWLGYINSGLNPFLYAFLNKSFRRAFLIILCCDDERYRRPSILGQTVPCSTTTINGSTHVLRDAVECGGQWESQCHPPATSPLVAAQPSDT

[10] = target: T8, 5-hydroxytryptamine receptor 2C (Homo sapiens, UniProt P28335); assay: Displacement of [3H]-Mesulergine from human 5-HT2C receptor expressed in HEKT cells after 90 mins by microbeta scintillation counting analysis; type: cell-based
T8 sequence (P28335 whole entry): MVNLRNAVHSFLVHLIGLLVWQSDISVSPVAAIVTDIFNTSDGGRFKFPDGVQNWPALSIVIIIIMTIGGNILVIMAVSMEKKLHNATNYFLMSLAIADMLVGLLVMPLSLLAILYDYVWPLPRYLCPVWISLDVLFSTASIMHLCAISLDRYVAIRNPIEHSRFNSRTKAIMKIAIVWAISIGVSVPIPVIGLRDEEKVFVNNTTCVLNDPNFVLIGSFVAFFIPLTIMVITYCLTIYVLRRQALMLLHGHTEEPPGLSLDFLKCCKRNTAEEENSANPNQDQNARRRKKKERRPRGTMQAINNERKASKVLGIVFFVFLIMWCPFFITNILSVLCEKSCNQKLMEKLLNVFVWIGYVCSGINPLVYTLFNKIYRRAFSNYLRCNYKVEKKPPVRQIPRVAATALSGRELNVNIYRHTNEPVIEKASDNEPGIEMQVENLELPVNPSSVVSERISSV

[11] = target: T9, 5-hydroxytryptamine receptor 1A (Homo sapiens, UniProt P08908); assay: Antagonist activity at 5-HT1A receptor (unknown origin) by Tango assay; type: functional
T9 sequence (P08908 whole entry): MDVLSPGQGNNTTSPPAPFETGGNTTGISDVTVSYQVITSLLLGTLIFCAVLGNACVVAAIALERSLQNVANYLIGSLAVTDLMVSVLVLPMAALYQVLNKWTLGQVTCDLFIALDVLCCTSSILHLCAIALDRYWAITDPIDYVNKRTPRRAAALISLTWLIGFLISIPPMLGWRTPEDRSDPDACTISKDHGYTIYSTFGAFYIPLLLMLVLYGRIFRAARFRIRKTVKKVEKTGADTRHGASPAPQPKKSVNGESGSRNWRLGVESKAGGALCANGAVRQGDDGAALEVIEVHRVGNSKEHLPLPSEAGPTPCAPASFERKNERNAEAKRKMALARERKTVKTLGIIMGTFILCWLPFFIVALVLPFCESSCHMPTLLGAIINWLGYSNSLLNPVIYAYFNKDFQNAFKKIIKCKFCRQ

[12] = target: T1, 5-hydroxytryptamine receptor 1B; assay: Antagonist activity at 5-HT1B receptor (unknown origin) by Tango assay; type: functional
[13] = target: T5, 5-hydroxytryptamine receptor 2B; assay: Antagonist activity at 5-HT2B receptor (unknown origin) by calcium release assay; type: functional
[14] = target: T10, 5-hydroxytryptamine receptor 6 (Homo sapiens, UniProt P50406); assay: Displacement of [3H]-LSD from human 5-HT6 receptor expressed in HEK cells after 90 mins by microbeta scintillation counting analysis; type: cell-based
T10 sequence (P50406 whole entry): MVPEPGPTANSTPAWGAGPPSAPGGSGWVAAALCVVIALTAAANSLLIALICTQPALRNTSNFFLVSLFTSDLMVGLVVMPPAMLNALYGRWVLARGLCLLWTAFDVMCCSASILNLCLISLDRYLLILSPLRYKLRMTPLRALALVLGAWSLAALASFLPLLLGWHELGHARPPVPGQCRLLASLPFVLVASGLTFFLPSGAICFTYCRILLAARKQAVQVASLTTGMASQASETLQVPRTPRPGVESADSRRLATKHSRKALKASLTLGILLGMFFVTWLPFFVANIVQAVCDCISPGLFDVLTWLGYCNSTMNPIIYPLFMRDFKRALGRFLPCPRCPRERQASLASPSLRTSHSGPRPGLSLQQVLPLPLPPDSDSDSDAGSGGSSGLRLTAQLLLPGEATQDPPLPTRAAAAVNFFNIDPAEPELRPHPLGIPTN

[15] = target: T1, 5-hydroxytryptamine receptor 1B; assay: Displacement of [3H]5-CT from human 5-HT1B receptor expressed in HEK cells after 90 mins by microbeta scintillation counting analysis; type: cell-based
[16] = target: T1, 5-hydroxytryptamine receptor 1B; assay: Partial agonist activity at 5-HT1B receptor (unknown origin) by Tango assay; type: functional
[17] = target: T11, 5-hydroxytryptamine receptor 2A (Homo sapiens, UniProt P28223); assay: Displacement of [3H]Ketanserin from 5-HT2A (unknown origin) receptor after 90 mins by microbeta scintillation counting analysis
T11 sequence (P28223 whole entry): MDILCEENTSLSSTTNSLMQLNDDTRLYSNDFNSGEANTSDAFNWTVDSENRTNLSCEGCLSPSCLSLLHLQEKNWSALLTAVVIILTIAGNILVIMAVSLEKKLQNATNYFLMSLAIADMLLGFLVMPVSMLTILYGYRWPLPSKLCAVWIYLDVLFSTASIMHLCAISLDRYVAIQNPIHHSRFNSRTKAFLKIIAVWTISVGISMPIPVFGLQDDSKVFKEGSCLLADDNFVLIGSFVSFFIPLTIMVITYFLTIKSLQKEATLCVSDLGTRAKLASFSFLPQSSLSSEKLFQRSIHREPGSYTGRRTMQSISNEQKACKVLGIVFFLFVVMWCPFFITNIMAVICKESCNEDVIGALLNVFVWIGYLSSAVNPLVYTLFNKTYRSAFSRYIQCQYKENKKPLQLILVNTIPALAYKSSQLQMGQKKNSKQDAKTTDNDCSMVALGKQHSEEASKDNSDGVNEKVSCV

[18] = target: T8, 5-hydroxytryptamine receptor 2C; assay: Binding affinity to 5-HT2C receptor (unknown origin) by radioligand binding assay
[19] = target: T5, 5-hydroxytryptamine receptor 2B; assay: Ratio of IC50 for antagonist activity at 5-HT2B receptor (unknown origin) by calcium release assay to Ki for displacement of [3H]-LSD from human 5-HT2B receptor expressed in baculovirus infected Sf9 cells; type: functional
[20] = target: T2, 5-hydroxytryptamine receptor 3A; assay: Binding affinity to 5-HT3 receptor (unknown origin) by radioligand binding assay
[21] = target: T4, 5-hydroxytryptamine receptor 1E; assay: Binding affinity to 5-HT1E receptor (unknown origin) by radioligand binding assay
[22] = target: T11, 5-hydroxytryptamine receptor 2A; assay: Binding affinity to 5-HT2A receptor (unknown origin) by radioligand binding assay
[23] = target: T7, 5-hydroxytryptamine receptor 5A; assay: Binding affinity to 5-HT5A receptor (unknown origin) by radioligand binding assay
[24] = target: T6, 5-hydroxytryptamine receptor 7; assay: Binding affinity to 5-HT7A receptor (unknown origin) by radioligand binding assay
[25] = target: T3, 5-hydroxytryptamine receptor 1D; assay: Binding affinity to 5-HT1D receptor (unknown origin) by radioligand binding assay
[26] = target: T1, 5-hydroxytryptamine receptor 1B; assay: Displacement of [3H]-LSD from human 5-HT1B receptor expressed in baculovirus infected Sf9 cells
[27] = target: T5, 5-hydroxytryptamine receptor 2B; assay: Agonist activity at 5-HT2B receptor (unknown origin) by calcium release assay; type: functional
[28] = target: T10, 5-hydroxytryptamine receptor 6; assay: Binding affinity to 5-HT6 receptor (unknown origin) by radioligand binding assay
[29] = target: T8, 5-hydroxytryptamine receptor 2C; assay: Antagonist activity at 5-HT2C receptor (unknown origin) by calcium release assay; type: functional
[30] = target: T6, 5-hydroxytryptamine receptor 7; assay: Antagonist activity at 5-HT7A receptor (unknown origin) by Tango assay
Mus musculus [31] = assay: Anticonvulsant activity in ip dosed CF1 mouse assessed as protection against 44 mA current-induced seizure after 1 hr by 6 Hz psychomotor test; type: functional
In short: (§1)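 Mice received compound intraperitoneally at 10, 30 and 100 mg/kg. At 0.25, 0.5, 1, 2 and 4 h after dosing, four mice per time point were challenged with 32 or 44 mA for 3 s through corneal electrodes to elicit a partial psychomotor seizure. Data are the number of mice protected over the number tested at each time.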

Mus musculus [32] = assay: Antinociceptive activity in mouse assessed as tail withdrawal latency at 100 mg/kg, ip by tail flick assay; type: functional, organism-based
Mus musculus [33] = assay: Anticonvulsant activity in mouse assessed as protection against 32/44 mA current-induced seizure at 10 to 100 mg/kg, ip pre-treated 0.25 to 4 hrs before current challenge by 6 Hz psychomotor seizure test; type: functional, organism-based; in short: as §1
Mus musculus [34] = assay: Antinociceptive activity in mouse assessed as increase in pain response latency at 100 mg/kg, ip by hot plate assay; type: functional, organism-based
In short: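 Mice acclimatized for 10 min, then were placed on a hot plate held at 55 °C inside a clear open-top enclosure. Latency to hindpaw lick, hindpaw flick or jump was timed manually to the nearest 0.1 s.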

Mus musculus [35] = assay: Anticonvulsant activity in mouse assessed as protection against maximal electroshock-induced seizure at 100 mg/kg, ip pre-treated 0.25 to 4 hrs before electrical stimulation; type: functional, organism-based
In short: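 Maximal electroshock seizure test in mice, four per condition. Compound was given ip at 10, 30 and 100 mg/kg, and mice were challenged at 0.25, 0.5, 1, 2 and 4 h after treatment. Data are the number protected over the number tested.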

Mus musculus [36] = assay: Anticonvulsant activity in mouse assessed as protection against 44 mA current-induced seizure at 100 mg/kg, ip pre-treated 2 to 4 hrs before current challenge by 6 Hz psychomotor seizure test; type: functional, organism-based; in short: as §1
Mus musculus [37] = assay: Neurotoxicity in mouse assessed as motor impairment at 100 mg/kg, ip after 0.25 to 4 hrs by rotarod test; type: toxicity, organism-based; settings: in vivo
In short: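 Rotarod, four mice per condition after ip dosing (10, 30 or 100 mg/kg). The rod turns at a fixed 6 rpm, and each mouse is observed for 1 min. Falling off three times within that minute scores as minimal motor impairment. Results are the number impaired over the number tested at 0.25–4 h.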

Mus musculus [38] = assay: Anticonvulsant activity in ip dosed CF1 mouse assessed as protection against 44 mA current-induced seizure after 15 mins by 6 Hz psychomotor test; type: functional; settings: 0.25 h
In short: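 Mice received intraperitoneal doses of 10, 30 or 100 mg/kg. At 1/4, 1/2, 1, 2 and 4 h after dosing, four mice per time point were given 44 mA for 3 s through corneal electrodes to elicit a partial psychomotor seizure. The result is the number of mice protected over the number tested.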

[39] = target: T11, 5-hydroxytryptamine receptor 2A; assay: Antagonist activity at 5-HT2A receptor (unknown origin) by calcium release assay; type: functional

T1 sequence (P28222 whole entry): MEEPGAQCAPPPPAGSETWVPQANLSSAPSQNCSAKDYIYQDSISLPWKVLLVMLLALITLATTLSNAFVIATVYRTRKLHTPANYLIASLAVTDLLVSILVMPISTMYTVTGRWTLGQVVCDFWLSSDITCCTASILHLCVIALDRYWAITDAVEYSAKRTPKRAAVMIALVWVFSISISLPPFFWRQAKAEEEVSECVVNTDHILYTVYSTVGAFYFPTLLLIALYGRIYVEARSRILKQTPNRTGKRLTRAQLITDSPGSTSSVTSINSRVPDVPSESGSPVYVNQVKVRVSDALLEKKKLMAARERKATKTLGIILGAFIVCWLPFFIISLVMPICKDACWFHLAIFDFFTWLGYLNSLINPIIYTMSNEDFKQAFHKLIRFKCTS

SMILES	Ki [2] [µM]	IC50 [3] [µM]	Ki [4] [µM]	Ki [5] [µM]	Ki [6] [µM]	Ki [7] [µM]	Ki [8] [µM]	Ki [10] [µM]	IC50 [11] [µM]	IC50 [13] [µM]	Ki [14] [µM]	Ki [17] [µM]	IC50 [29] [µM]	other results
CCCCOc1ccc(C2=N[C@@H](CO)[C@H](C)S2)cc1 (relative stereo)	> 10	> 10	9.7	> 10	7.5	> 10	> 10	3.2	> 10	> 10	> 10	2.2	–	inhibition [1]: 100%; IC50 [9]: > 10 µM; IC50 [12]: 2.1 µM; Ki [15]: > 10 µM; EC50 [16]: 0.029 µM
C[C@@H]1SC(c2ccccc2O)=N[C@@H]1CO [PULICATIN A]	–	–	–	–	–	–	–	–	–	30	–	–	–	Ki [18]: > 10 µM; Ratio [19]: 50 to 140; Ki [20]: > 10 µM; Ki [21]: > 10 µM; Ki [22]: > 10 µM; Ki [23]: > 10 µM; Ki [24]: > 10 µM; Ki [25]: > 10 µM; Ki [26]: > 10 µM; Activity [27]: inactive; Ki [28]: > 10 µM
COC(=O)[C@H](Cc1cnc[nH]1)NC(=O)[C@H]1N=C(c2ccccc2O)S[C@@H]1C	–	–	3.3	1.4	1	–	–	0.82	> 10	10	–	0.31	> 10	–
C[C@@H]1SC(c2ccccc2)=N[C@H]1Cc1c[nH]cn1 (relative stereo)	0.15	–	0.8	> 10	0.38	> 10	> 10	1.2	> 10	10	> 10	5.8	–	IC50 [30]: > 10 µM
CCCC(CCC)C(=O)O [VALPROIC ACID]	–	–	–	–	–	–	–	–	–	–	–	–	–	ED50 (Mus musculus [31]): 310 mg/kg
C[C@@H]1SC(c2ccccc2O)=N[C@H]1CO	–	–	–	–	0.13	–	–	1.6	–	18	–	–	–	Activity (Mus musculus [32]): inactive; Ratio [19]: 50 to 140; Activity (Mus musculus [33]): Active; Activity (Mus musculus [34]): Active; Activity (Mus musculus [35]): inactive; Activity (Mus musculus [36]): inactive; Activity [27]: inactive; Activity (Mus musculus [37]): Non-Toxic
CCC1(C)CC(=O)NC1=O (stereo unspecified) [ETHOSUXIMIDE]	–	–	–	–	–	–	–	–	–	–	–	–	–	ED50 (Mus musculus [38]): > 600 mg/kg
Oc1ccccc1C1=NC(Cc2c[nH]cn2)C(c2ccccc2)S1 (racemic)	0.86	> 10	2.2	2.4	0.1	> 10	4.7	0.77	> 10	3.8	2.2	1.1	> 10	IC50 [39]: 13 µM; IC50 [30]: > 10 µM
CCCCCCOc1ccc(C2=N[C@@H](CO)[C@H](C)S2)cc1 (relative stereo)	> 10	> 10	> 10	> 10	4.3	> 10	> 10	1.7	> 10	> 10	> 10	3.9	–	inhibition [1]: 100%; IC50 [9]: > 10 µM; IC50 [12]: 1.9 µM; Ki [15]: > 10 µM; EC50 [16]: 0.18 µM
C[C@@H]1SC(c2ccccc2O)=N[C@H]1Cc1c[nH]cn1 (racemic)	0.24	–	2	> 10	0.047	3.6	> 10	0.14	> 10	0.8	2.6	1.4	6.8	–
